Bioassay records as filed in PubChem BioAssay.
Only some compounds are listed: those with a hit (about 2.7% of all), similar ones and a draw of the others.
NR2E3 ag-1: agonists of human NR2E3 nuclear receptor; CHO-S Gal4-NCOR/VP16-NR2E3 two-hybrid, luciferase; inhibition of corepressor binding, % at 3.98 µM; AID 602229; 360,000 tested, 0.35% active; Q9Y5X4;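 active means inhibition above the mean of all tested compounds plus 3 SD, cut at about 70% in these data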;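 further: higher means lower luciferase signal from less NR2E3 corepressor binding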
MC4R barr agon: activates human MC4R beta-arrestin recruitment | AID 540308 | U2OS MC4R beta-arrestin complementation, luminescence; percent of melanotan II response, DMSO zero | activation, % at 8.9 µM | P32245 | 360,000 tested, 0.98% active;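 active means activation above a per-plate cutoff, the mean activation of sample wells on that plate plus 3 SD, cut at about 8% in these data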
Target sequence (P32245 whole entry, looked up): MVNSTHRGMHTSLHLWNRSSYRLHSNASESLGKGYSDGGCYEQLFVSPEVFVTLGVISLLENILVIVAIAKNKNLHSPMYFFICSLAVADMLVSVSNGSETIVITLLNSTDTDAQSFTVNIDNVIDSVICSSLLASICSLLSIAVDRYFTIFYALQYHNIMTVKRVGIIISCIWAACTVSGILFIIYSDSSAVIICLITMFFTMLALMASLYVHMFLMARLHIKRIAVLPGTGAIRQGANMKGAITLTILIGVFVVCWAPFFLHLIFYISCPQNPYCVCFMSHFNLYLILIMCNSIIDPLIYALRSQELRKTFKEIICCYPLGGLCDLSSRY
MC4R antagonist: antagonists of human melanocortin 4 receptor (MC4R). inhibition, % at 6.5 µM. P32245. 360,000 tested, 0.48% active. AID 540295. MC4R-expressing cells, MTII-stimulated cAMP, LANCE TR-FRET;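 active means inhibition above its plate's cutoff, the mean of tested wells on that plate plus 3 SD, cut at about 29% in these data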
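material = U2OS cells stably expressing human melanocortin 4 receptor (MC4R) | also added = Melanotan II challenge | dosing = single nominal compound dose of 6.5 µM | detection = TR-FRET with Eu-cAMP and labeled anti-cAMP, 671 nm | replication = singlicate | timing = compound 30 min, challenge 1 h, detection 1 h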
Rev-erbA mod: modulates human Rev-erb alpha binding to DNA. Rev-erbα–FITC-DNA binding, fluorescence polarization, 90 min. 370,000 tested, 0.79% active. AID 1259318. activity, % at 10 µM;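 active means activity above about 14%, limit read from the data; passing the limit was not always enough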
NR2E3 ag-2: agonists of human nuclear receptor NR2E3 | AID 2300 | GST-NR2E3/biotin-RetCOR TR-FRET, 1536-well | Q9Y5X4 | inhibition of corepressor binding, % at 4.78 µM | 320,000 tested, 0.12% active;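 active means percent inhibition above the cutoff of mean plus 3 SD of all tested compounds, set per screening campaign, cut at about 20% in these data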
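System: GST-tagged NR2E3 plus biotinylated RetCOR corepressor; Buffer or medium: pH 7.5 Tris-based buffer; Probe or stimulus: RetCOR corepressor, biotinylated, 7 nM; Doses: compound at 4.8 µM, single dose; Schedule: 5 h incubation at 4 °C; Technique: time-resolved FRET; Evaluation: percent inhibition of TR-FRET ratio; Replication: one well per compound, singlicate testing.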
PG9 binder: binds the HIV-1 gp120 antibody PG9. 360,000 tested, 0.43% active. inhibition, % at 6.7 µM. AID 624416. TR-FRET gp120-PG9 antibody binding; in the data active means inhibition above about 8.5%
MC4R barr conf: human MC4R beta-arrestin agonism confirmation. 2,400 tested, 31% active. U2OS MC4R beta-arrestin recruitment, luminescence; scaled DMSO 0%, Melanotan II 100%. shares compounds with MC4R barr agon. activation, % at 8.9 µM;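 active means mean activation across replicates above the hit cutoff set in the earlier primary screen, cut at about 8% in these data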
MOR DOR agonist: activates mu-delta opioid heterodimer, MC4R agonist counter-screen | shares compounds with MC4R barr agon | U2OS PathHunter beta-arrestin, beta-gal luminescence; percent of deltorphin B response, DMSO zero | activation, % at 9.2 µM | 2,400 tested, 5.8% active | AID 602194;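 active means mean activation across replicates exceeds the hit threshold derived in the earlier primary screen, cut at about 18% in these data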
Each line names hits and unclear results; the compound was inactive in the other large screens (follow-up assays come after a bar, where shown).

Cc1nn(C)c(C(=O)Nc2ccc(Br)cc2F)c1Br	MC4R barr agon 13 (no result: PG9 binder) | MC4R barr conf inactive | MOR DOR agonist inactive
CCc1ccc(NC(=O)c2ccc3c(c2)C(=O)N(Cc2ccco2)C3=O)cc1	MC4R barr agon 11 | MC4R barr conf inactive | MOR DOR agonist inactive
Cc1ccc(CC(=O)Nc2ccc(F)c([N+](=O)[O-])c2)cc1	none
Cc1ccc2nc(Nc3ccc4[nH]c(=O)[nH]c4c3)c(-n3nc(C)cc3C)nc2c1	MC4R barr agon 34 | MC4R barr conf 29 | MOR DOR agonist inactive
O=C1CCCC2=C1C1(CCCCC1)N=C(Nc1nc3ccccc3o1)N2	none
CC(=O)OCC1OC(n2c3c(cc(C#N)c2=S)CCCC3)C(OC(C)=O)C(OC(C)=O)C1OC(C)=O (centres undefined)	none (no result: NR2E3 ag-2)
O=C(CSc1nnc(-c2ccco2)n1Cc1ccco1)Nc1ccccc1	none
Cc1c(CCOC(=O)C23CC4(C)CC(C)(CC(C)(C4)C2)C3)sc[n+]1CC(=O)c1ccccc1	MC4R barr agon 17 | MC4R barr conf 16 | MOR DOR agonist inactive
CCOC(=O)c1c(NC(=O)CSc2nnc(-c3ccccc3)o2)sc(C(C)=O)c1C	none
Cc1cc(C(=O)OCC(=O)c2ccc(Br)s2)c(C)o1	none (no result: NR2E3 ag-1, MC4R barr agon, MC4R antagonist, Rev-erbA mod, PG9 binder)
CC(=O)c1ccc(-c2cnc3c(NC=O)cc(-c4ccc(C(=O)NC5CC5)cc4)cn23)cc1	MC4R barr agon 11 (no result: NR2E3 ag-2) | MC4R barr conf inactive | MOR DOR agonist inactive
Cn1cc(/C=C2\SC(=O)N(c3ccccc3)C2=O)c2ccccc21	MC4R barr agon 15 | MC4R barr conf inactive | MOR DOR agonist inactive
CN(CC(=O)Nc1cccnc1)S(=O)(=O)c1ccccc1	none
O=C(CN1CCCCCCC1)Nc1cc(Cl)cc(Cl)c1	MC4R barr agon 14 | MC4R barr conf inactive | MOR DOR agonist inactive
COc1ccc2nc(C)[nH]c(=O)c2c1	none
O=C(Nc1ccc(OC(F)(F)C(F)F)c(NC(=O)c2ccc(F)cc2)c1)c1ccc(F)cc1	MC4R barr agon 12 | MC4R barr conf inactive | MOR DOR agonist inactive
COc1ccc(-c2cc(NC=O)c3ncc(-c4ccc(C(C)=O)cc4)n3c2)cn1	MC4R barr agon 17 (no result: NR2E3 ag-2) | MC4R barr conf 16 | MOR DOR agonist inactive
Cc1ccc(C(=O)N/C(=C\c2ccc(-c3ccc(Br)cc3)o2)C(=O)NCCCN(C)C)cc1	MC4R barr agon 11 | MC4R barr conf 9.1 | MOR DOR agonist inactive
CC(=O)N/C(=C\c1ccc(F)cc1)C(=O)OC(C)C	none
COc1ccc(C)cc1NCc1cc(=O)oc2cc(-c3ccccc3)c(O)cc12	MC4R barr agon 13 | MC4R barr conf inactive | MOR DOR agonist inactive
COc1ccc(-c2n[nH]nc2C2=CC(=O)CC(C)(C)C2)cc1	none (no result: NR2E3 ag-2)
COc1ccc(-n2c(C)cc(C(=O)CSc3ccc(NC(C)=O)cc3)c2C)cc1	none
N#C/C(=C\c1ccc([N+](=O)[O-])o1)C(=O)Nc1ccc(F)cc1	MC4R barr agon 12 | MC4R barr conf 14 | MOR DOR agonist inactive
CS(=O)(=O)c1ccc(Sc2nc3ccccc3[nH]2)c([N+](=O)[O-])c1	none
Cc1ccc(O)c(NC(=O)c2cccc(NC(=O)c3ccco3)c2)c1	none
CC1(C)CC2CC(C)(CN2C(=O)NC(=O)c2ccccc2)C1 (centres undefined)	none
CN(C)S(=O)(=O)c1cccc(NC(=O)COC(=O)c2ccc3ccccc3n2)c1	none (no result: NR2E3 ag-2)
O=[N+]([O-])c1cc(S(=O)(=O)Nc2ccccc2)ccc1N1CCN(c2ccccc2)CC1	none
Cc1ccc(-c2csc(N3C(=N)SCC3=O)n2)cc1	none (no result: NR2E3 ag-1, MC4R barr agon, MC4R antagonist)
O=C(COC(=O)c1ccccc1-n1cnnn1)c1ccccc1	none
COc1ccccc1C(=O)COC(=O)c1cc(S(=O)(=O)N2CCCCC2)ccc1N1CCOCC1	none
